Data taken from publication PMC3730172 (Scientific Reports, 2013).
Where a chain is given by its changes, count along the chain named. Where “and” joins values, the source holds several entries; their conditions need not be identical. Equal entries are not always repeated.

Experiments:
[1] = test system: PPM1A-regulated P38 and JNK-1 phosphorylation in HEK293 cells; assay type: cell-based, human; details: HEK293, PPM1A overexpression, 1.5 μM CdCl2 6 h, sorbitol 0.4 M 20 min
How it was run: (§1)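 Transfected HEK293 (Flag-tagged wild-type PPM1A, D239K mutant, or control vector) starved 12 h at 36 h post-transfection, then exposed to 1.5 µM CdCl2 or none for 6 h before sorbitol (0.4 M, 20 min, 37°C). Phospho-P38 and phospho-JNK by immunoblotting of cleared lysates (equal protein, BCA); data from ≥3 experiments.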

[2] = target: T1, PHLPP2 catalytic domain (Homo sapiens, UniProt Q6ZVD8); assay: Cadmium inhibition assay of PHLPP2 catalytic domain; assay type: biochemical; details: pNPP, pH 8.0, 25°C
T1 sequence (Q6ZVD8 784-1033): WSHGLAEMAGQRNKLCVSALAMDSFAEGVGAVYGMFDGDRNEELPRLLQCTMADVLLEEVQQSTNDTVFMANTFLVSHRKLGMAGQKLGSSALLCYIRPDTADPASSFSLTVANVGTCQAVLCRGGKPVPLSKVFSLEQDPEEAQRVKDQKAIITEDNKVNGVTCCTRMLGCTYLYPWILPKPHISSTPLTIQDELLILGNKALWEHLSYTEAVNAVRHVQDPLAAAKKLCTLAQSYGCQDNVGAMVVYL
How it was run: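 His-tagged human PHLPP2 catalytic domain (residues 784-1033) expressed from pET-30a; pNPP hydrolysis in 0.05 M Tris, 0.05 M Bis-Tris, 0.1 M acetate, pH 8.0, 25°C, stopped with 0.5 M EDTA pH 10.0; p-nitrophenol at 405 nm.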

[3] = target: T2, PPM1A (Homo sapiens, UniProt P35813); assay: PPM1A-catalyzed hydrolysis of pp-ERK and pp-P38 phospho-peptides; assay type: biochemical; details: pp-ERK and pp-P38 phospho-peptide substrates
T2 sequence (P35813 1-382): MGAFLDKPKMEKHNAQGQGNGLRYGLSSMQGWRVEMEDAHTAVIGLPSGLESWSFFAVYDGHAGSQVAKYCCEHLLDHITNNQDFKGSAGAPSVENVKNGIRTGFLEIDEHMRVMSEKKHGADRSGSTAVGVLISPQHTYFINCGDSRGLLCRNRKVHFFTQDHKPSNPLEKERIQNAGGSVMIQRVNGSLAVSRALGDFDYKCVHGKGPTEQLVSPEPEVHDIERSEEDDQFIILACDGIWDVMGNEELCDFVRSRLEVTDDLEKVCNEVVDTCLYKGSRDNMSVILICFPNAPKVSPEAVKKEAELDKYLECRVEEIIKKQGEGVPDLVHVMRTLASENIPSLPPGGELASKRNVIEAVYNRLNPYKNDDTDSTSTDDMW

[4] = test system: PPM1A-regulated ERK phosphorylation in HEK293 cells; assay: EGF-stimulated ERK phosphorylation in PPM1A-overexpressing HEK293 cells; assay type: cell-based, human; details: HEK293, PPM1A overexpression, 1.5 μM Cd^2+, EGF 5 ng/ml 5 min
How it was run: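 HEK293 in DMEM (25 mM glucose, 10% FBS, penicillin/streptomycin), 37°C, 5% CO2, transiently transfected with Flag-tagged phosphatase or control vector. 36 h post-transfection, serum-starved 12 h, 1.5 µM CdCl2 or none for 6 h, then EGF 5 ng/ml, 5 min, 37°C. Lysates immunoblotted for phospho-ERK or phospho-AKT Ser473; actin loading control; ≥3 experiments.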

[5] = target: T3, PPM1G (Homo sapiens, UniProt O15355); assay: Dephosphorylation of pp-ERK2 protein by PPM1G in vitro; assay type: biochemical; details: 1.5 μM Cd^2+, 1 mM Mn^2+, pH 8.0, 37°C
T3 sequence (O15355 1-546): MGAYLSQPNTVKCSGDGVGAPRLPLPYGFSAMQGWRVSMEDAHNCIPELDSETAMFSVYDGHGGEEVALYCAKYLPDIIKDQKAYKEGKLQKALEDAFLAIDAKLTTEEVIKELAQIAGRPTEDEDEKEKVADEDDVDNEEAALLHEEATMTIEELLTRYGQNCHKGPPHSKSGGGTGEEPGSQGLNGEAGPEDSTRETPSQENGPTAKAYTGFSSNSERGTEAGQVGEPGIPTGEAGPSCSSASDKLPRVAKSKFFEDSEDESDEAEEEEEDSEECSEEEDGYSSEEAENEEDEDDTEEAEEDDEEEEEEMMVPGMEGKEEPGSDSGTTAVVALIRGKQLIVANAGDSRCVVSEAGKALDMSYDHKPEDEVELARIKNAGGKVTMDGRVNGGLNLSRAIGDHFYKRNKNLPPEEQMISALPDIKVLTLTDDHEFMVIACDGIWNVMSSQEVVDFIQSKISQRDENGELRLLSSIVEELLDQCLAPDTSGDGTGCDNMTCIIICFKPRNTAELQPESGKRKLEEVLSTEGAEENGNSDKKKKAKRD
How it was run: (§2)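 Recombinant doubly phosphorylated ERK2 as substrate in 0.05 M Tris/0.05 M Bis-Tris/0.1 M acetate, pH 8.0, 37°C, 1 mM Mn2+, with or without 1.5 µM Cd2+; reactions started by adding phosphatase, stopped by boiling in SDS buffer (100°C, 10 min); phospho-ERK (pT/pY) by Western blot; triplicate, mean ± standard error.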

[6] = test system: PC12 cells overexpressing PPM1A D239K; assay: Apoptosis assay in PC12 cells overexpressing PPM1A D239K; assay type: cell-based; details: overexpression of Cd^2+ insensitive mutant D239K; 1.5 and 2.5 μM, 24 h
[7] = test system: PPM1A D239K-regulated P38 and JNK-1 phosphorylation in HEK293 cells; assay type: cell-based, human; details: HEK293, PPM1A D239K overexpression, 1.5 μM Cd^2+
How it was run: as §1

[8] = target: T3, PPM1G; assay: PPM1G-catalyzed pNPP hydrolysis, metal ion activation and inhibition; assay type: biochemical; details: PPM1G wild type, Mn^2+ as variable substrate, pH 8.0, 25°C
How it was run: (§3)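 Recombinant N-terminal His-tagged human wild-type enzyme in pNPP buffer (0.05 M Tris/0.05 M Bis-Tris/0.1 M acetate), pH 8.0, 25°C. Metal activation: Mn2+ varied 1 to 100 mM with saturating pNPP (10-40 mM), EDTA stop, 405 nm, Michaelis-Menten fit. Inhibition: pNPP fixed at 20 mM, Mn2+ varied, Cd2+ at 0, 0.25, 0.5 and 1.0 µM; double-reciprocal analysis.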

[9] = test system: HEK293 cells; assay: Cell cycle assay in PPM1A-overexpressing HEK293 cells; assay type: cell-based, human; details: HEK293, PPM1A overexpression, 1.5 μM Cd^2+, 24 h
How it was run: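 HEK293 transfected with Flag-PPM1A, serum-starved 12 h (36 h post-transfection), given 1.5 µM CdCl2 for 24 h with cycling restarted by 10% FBS medium. Cells fixed in 75% ethanol at 4°C overnight, resuspended in PBS with 0.1% NaN3, stained with propidium iodide (50 µg/ml); DNA content by flow cytometry, G2/M percentage; ≥3 repeats.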

[10] = target: T3, PPM1G; assay: PPM1G-catalyzed hydrolysis of pp-ERK and pp-P38 phospho-peptides; assay type: biochemical; details: pp-ERK and pp-P38 phospho-peptide substrates
[11] = target: T4, striatum-enriched phosphatase (STEP) (Homo sapiens, UniProt P54829); assay: Dephosphorylation of pp-ERK2 protein by STEP in vitro; assay type: biochemical; details: 1.5 μM Cd^2+, pH 8.0, 37°C
T4 sequence (P54829 1-565): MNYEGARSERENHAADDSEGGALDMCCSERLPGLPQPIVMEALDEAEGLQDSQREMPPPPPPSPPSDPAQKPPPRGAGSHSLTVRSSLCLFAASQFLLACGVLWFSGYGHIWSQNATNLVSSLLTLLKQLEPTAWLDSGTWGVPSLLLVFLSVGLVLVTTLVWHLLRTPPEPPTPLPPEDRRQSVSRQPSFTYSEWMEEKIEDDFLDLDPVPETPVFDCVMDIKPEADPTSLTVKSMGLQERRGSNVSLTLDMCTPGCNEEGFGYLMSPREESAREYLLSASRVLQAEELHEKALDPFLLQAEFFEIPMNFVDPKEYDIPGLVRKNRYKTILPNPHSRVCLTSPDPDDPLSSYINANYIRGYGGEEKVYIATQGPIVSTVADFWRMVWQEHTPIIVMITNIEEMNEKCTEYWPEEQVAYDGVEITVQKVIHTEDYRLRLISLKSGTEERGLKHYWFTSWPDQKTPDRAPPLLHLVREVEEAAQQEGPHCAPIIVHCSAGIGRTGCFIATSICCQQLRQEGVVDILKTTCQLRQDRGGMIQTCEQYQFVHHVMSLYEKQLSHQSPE

[12] = test system: PC12 cells; assay: Apoptosis assay in PC12 cells; assay type: cell-based; details: 1.5 or 2.5 μM Cd^2+, 24 h
[13] = target: T2, PPM1A; assay: Dephosphorylation of pp-ERK2 protein by PPM1A in vitro; assay type: biochemical; details: 1.5 μM Cd^2+, 1 mM Mn^2+, pH 8.0, 37°C, wild-type PPM1A
How it was run: as §2

[14] = target: T2, PPM1A; assay: PPM1A-catalyzed pNPP hydrolysis, metal ion activation and inhibition; assay type: biochemical; details: PPM1A wild type, Mn^2+ as variable substrate, pH 8.0, 25°C
How it was run: as §3

[15] = target: PP2A (Homo sapiens, UniProt P67775); assay: Cadmium inhibition assay of PP2A; assay type: biochemical; details: pNPP, pH 8.0, 25°C
How it was run: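 Commercial PP2A assayed on pNPP in 0.05 M Tris/0.05 M Bis-Tris/0.1 M acetate at pH 8.0 and 25°C; EDTA (0.5 M, pH 10.0) stop; p-nitrophenol at 405 nm.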

[16] = target: T5, PPM1A D239K (Homo sapiens, UniProt P35813, D239K); assay: Dephosphorylation of pp-ERK2 protein by PPM1A D239K in vitro; assay type: biochemical; details: 1.5 μM Cd^2+
T5 sequence (P35813 1-382 D239K): T2 sequence (P35813 1-382) with D239K
How it was run: as §2

[17] = target: T6, PPM1A D282A (Homo sapiens, UniProt P35813, D282A); assay: Dephosphorylation of pp-ERK2 protein by PPM1A D282A in vitro; assay type: biochemical; details: 1.5 μM Cd^2+
T6 sequence (P35813 1-382 D282A): T2 sequence (P35813 1-382) with D282A
How it was run: as §2

Sequence of PP2A (P67775 whole entry): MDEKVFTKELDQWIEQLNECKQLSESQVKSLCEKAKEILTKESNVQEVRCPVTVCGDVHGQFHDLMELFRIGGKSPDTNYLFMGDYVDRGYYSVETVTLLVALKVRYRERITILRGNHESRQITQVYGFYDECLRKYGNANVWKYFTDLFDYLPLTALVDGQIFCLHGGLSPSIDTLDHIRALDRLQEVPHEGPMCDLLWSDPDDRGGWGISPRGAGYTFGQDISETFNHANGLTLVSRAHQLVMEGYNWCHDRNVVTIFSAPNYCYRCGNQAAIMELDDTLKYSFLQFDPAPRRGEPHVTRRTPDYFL
Sequence of PP2A (P30153 2-589 partner limits assumed): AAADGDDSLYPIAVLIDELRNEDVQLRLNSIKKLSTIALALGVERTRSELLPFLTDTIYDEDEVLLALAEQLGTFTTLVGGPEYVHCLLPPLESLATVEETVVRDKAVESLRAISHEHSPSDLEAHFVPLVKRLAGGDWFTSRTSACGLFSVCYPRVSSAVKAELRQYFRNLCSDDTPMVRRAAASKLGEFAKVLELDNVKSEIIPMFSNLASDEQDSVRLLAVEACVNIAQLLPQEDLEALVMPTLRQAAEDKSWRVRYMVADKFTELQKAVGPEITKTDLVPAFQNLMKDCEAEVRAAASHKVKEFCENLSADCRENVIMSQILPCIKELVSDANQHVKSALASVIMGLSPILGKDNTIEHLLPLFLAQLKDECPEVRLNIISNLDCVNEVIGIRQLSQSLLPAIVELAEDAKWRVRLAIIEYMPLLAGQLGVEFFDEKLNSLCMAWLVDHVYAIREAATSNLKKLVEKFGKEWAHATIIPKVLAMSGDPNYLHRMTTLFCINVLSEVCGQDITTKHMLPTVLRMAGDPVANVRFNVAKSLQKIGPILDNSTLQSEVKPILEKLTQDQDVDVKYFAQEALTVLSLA

[Cd+2] [Cd^2+, cadmium]
effect on PPM1A block of sorbitol-induced P38 and JNK-1 phosphorylation [1]: drastically reversed
IC50 [2]: 3000 µM
IC50 [3]: low micromolar range
effect on PPM1A reduction of EGF-induced ERK phosphorylation [4]: reversed
effect on dephosphorylation of phospho-ERK [5]: substantially blocked
PC12 cell apoptosis [6]: did not promote
effect on D239K block of sorbitol-induced P38 and JNK-1 phosphorylation [7]: much weaker effects
Ki [8]: < 1 µM and ~1 µM
effect on PPM1A-induced increase in proportion of cells in G2/M [9]: greatly reversed
IC50 [10]: low micromolar range
effect on dephosphorylation of phospho-ERK [11]: no effect
PC12 cell apoptosis [12]: induced
effect on dephosphorylation of phospho-ERK [13]: substantially blocked
Ki [14]: < 1 µM and ~1 µM
IC50 [15]: 130 µM
effect on dephosphorylation of phospho-ERK [16]: minimally affected
effect on dephosphorylation of phospho-ERK [17]: minimally affected
